Data on 16 compounds can be found in ChEMBL document CHEMBL1828551, “Synthesis, biochemical and molecular modelling studies of antiproliferative azetidinones causing microtubule disruption and mitotic catastrophe” (Eur J Med Chem, 2011).

Experiment [1] concerns MCF7. In words: Antiproliferative activity against ER expressing human MCF7 cells after 72 hrs by MTT assay. The experiment is classed as functional, cell-based. As to conditions: MCF7, 72 h. The procedure, abridged:
(§1)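 Cells seeded at 2.5×10^4 cells/mL, held 24 h at 37°C, then dosed from ethanol stocks over 1 nM–100 μM for 72 h; vehicle 1% v/v ethanol. MTT added to 1 mg/mL final, 2 h in dark at 37°C, DMSO solubilisation 20 min RT, absorbance read. Viability set relative to untreated controls; IC50 from % viability vs concentration. Triplicate wells, ≥3 experiments, mean ± SEM. MCF-7 grown in MEM with 10% FBS, 2 mM glutamine and 1% non-essential amino acids; MDA-MB-231 grown in DMEM with 10% FBS and 2 mM glutamine.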
For orientation: Tetrazolium assays rely on reduction of a dye to a coloured formazan, in cell work by metabolically active cells.

Experiment [2] has as its system MCF7. In words: Effect on microtubule network in human MCF7 cells assessed as microtubule depolymerization at 100 nM after 16 hrs by confocal microscopic analysis. It counts as functional, cell-based. Put shortly: (§2)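 MCF-7 cells seeded at 1×10^5 per well on chamber glass slides, exposed 16 h (vehicle 1% v/v ethanol). Permeabilised with 0.1% Triton X-100 in PBS, fixed in methanol 30 min at -20°C, blocked in 5% BSA. Stained with DM1A anti-tubulin (1:20, 1 h RT), then FITC rabbit anti-mouse (1:200, 1 h RT). Mounted with DAPI and imaged by confocal microscopy; three separate experiments.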

In experiment [3] the test system is MCF7. In words: Cell cycle arrest in human MCF7 cells assessed as accumulation at S phase at 100 nM after 48 hrs by propidium iodide staining based flow cytometric analysis (reference value: 8.77+/-0.9%). The experiment is classed as functional. A general note: Flow cytometry measures light scatter and fluorescence of single cells or particles in a stream.
Experiment [4] deals with MCF7. In words: Cell cycle arrest in human MCF7 cells assessed as accumulation at G1 phase at 100 nM after 48 hrs by propidium iodide staining based flow cytometric analysis (reference value: 60.22+/-3.1%). The experiment is classed as functional.
For the next experiment, the species on record is Bos taurus. In words: Inhibition of bovine tubulin polymerization at 10 uM after 60 mins by spectrophotometric analysis. Put shortly:
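Purified bovine brain tubulin in G-PEM buffer (80 mM PIPES pH 6.9, 0.5 mM MgCl2, 1 mM EGTA, 1 mM GTP, 10.2% glycerol) was mixed with drug at 10 μM or 1% ethanol vehicle. Assembly was started by warming from 4 to 37°C and turbidity read at 340 nm every 30 s for 60 min at 37°C. Run in triplicate.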

Experiment [5] deals with MCF7. Nature of the experiment: Antimitotic activity in human MCF7 cells assessed as mitotic catastrophe at 100 nM after 16 hrs using DAPI staining based immunofluorescence analysis. The experiment is classed as functional, cell-based. Put shortly: as §2
The test system of experiment [6] is MCF7. Nature of the experiment: Cell cycle arrest in human MCF7 cells assessed as appearance of polyploidy at 100 nM after 48 hrs by propidium iodide staining based flow cytometric analysis (reference value: 8.33+/-2.5%). It counts as functional.
In experiment [7] the test system is MCF7. In words: Cell cycle arrest in human MCF7 cells assessed as accumulation at sub-G1 phase at 100 nM after 48 hrs by propidium iodide staining based flow cytometric analysis (reference value: 1.65+/-0.38%). It counts as functional.
Experiment [8] has as its system MDA-MB-231. In words: Antiproliferative activity against ER-independent human MDA-MB-231 cells assessed as cell death at 10 uM after 72 hrs by LDH assay.
Experiment [9] has as its system MCF7. In words: Antiproliferative activity against ER expressing human MCF7 cells assessed as cell death at 10 uM after 72 hrs by LDH assay.
Experiment [10] has as its system MCF7. In words: Cell cycle arrest in human MCF7 cells assessed as accumulation at G2/M phase at 100 nM after 48 hrs by propidium iodide staining based flow cytometric analysis (reference value: 52.02+/-5.9%). The experiment is classed as functional.
Experiment [11] concerns MDA-MB-231. Nature of the experiment: Antiproliferative activity against ER-independent human MDA-MB-231 cells after 72 hrs by MTT assay. The experiment is classed as functional, cell-based. Conditions: MDA-MB-231, 72 h. The procedure, abridged: as §1
Experiment [12] deals with MCF7. Nature of the experiment: Cell cycle arrest in human MCF7 cells assessed as accumulation at G2/M phase at 500 nM after 48 hrs by propidium iodide staining based flow cytometric analysis (reference value: 52.02+/-5.9%). It counts as functional.
Experiment [13] relates to MCF7. In words: Effect on microtubule network in human MCF7 cells assessed as microtubule depolymerization at 500 nM after 16 hrs by confocal microscopic analysis. The experiment is classed as functional, cell-based. Put shortly: as §2
Experiment [14] has as its system MCF7. Nature of the experiment: Cell cycle arrest in human MCF7 cells assessed as appearance of polyploidy at 500 nM after 48 hrs by propidium iodide staining based flow cytometric analysis (reference value: 8.33+/-2.5%). The experiment is classed as functional.
The test system of experiment [15] is MCF7. In words: Antimitotic activity in human MCF7 cells assessed as mitotic catastrophe at 500 nM after 16 hrs using DAPI staining based immunofluorescence analysis. It counts as functional, cell-based. The procedure, abridged:
as §2

In experiment [16] the test system is MCF7. Nature of the experiment: Cell cycle arrest in human MCF7 cells assessed as accumulation at S phase at 500 nM after 48 hrs by propidium iodide staining based flow cytometric analysis (reference value: 8.77+/-0.9%). It counts as functional.
Experiment [17] relates to MCF7. In words: Cell cycle arrest in human MCF7 cells assessed as accumulation at sub-G1 phase at 500 nM after 48 hrs by propidium iodide staining based flow cytometric analysis (reference value: 1.65+/-0.38%). The experiment is classed as functional.
Experiment [18] deals with MCF7. In words: Cell cycle arrest in human MCF7 cells assessed as accumulation at G1 phase at 500 nM after 48 hrs by propidium iodide staining based flow cytometric analysis (reference value: 60.22+/-3.1%). The experiment is classed as functional.

Structures are written as SMILES. Activity calls are given as the source filed them. The calls are words filed in the database; no cut-off is given here.

`COc1ccc(/C=C/[C@@H]2[C@@H](c3ccccc3)C(=O)N2c2cc(OC)c(OC)c(OC)c2)cc1` (relative stereo): the IC50 in the experiment on MCF7 [1] worked out at 1.99 µM.
On to `COc1ccc(/C=C\c2cc(OC)c(OC)c(OC)c2)cc1O` [COMBRETASTATIN A4], for which the outcome in the experiment with MCF7 [2] and in the experiment on MCF7 [5] was Active. In addition, the Activity in the experiment with MCF7 [3] turned out to be 10.66%; in the experiment on MCF7 [4] it was 23.57%; in the experiment on MCF7 [6], 8.36%; in the experiment on MCF7 [7] it was 9.43%; in the experiment on MDA-MB-231 [8] it was 4.3%; in the experiment with MCF7 [9] it was 5.5%. In addition, in the experiment with MCF7 [10], the Activity was 52.02%. In the experiment filed under Bos taurus, the inhibition entry is “Active”. In the experiment with MCF7 [1], this compound displayed an IC50 of 0.005 µM.
As for `COc1cc([C@@H]2[C@@H](c3ccccc3)C(=O)N2c2cc(OC)c(OC)c(OC)c2)cc(OC)c1OC` (relative stereo), the IC50 with MCF7 [1] amounted to 69.8 µM; with MDA-MB-231 [11], 65.6 µM. Further, the Activity with MDA-MB-231 [8] worked out at 0%.
Turning to `COc1ccc(C2(c3ccccc3)C(c3ccccc3)C(=O)N2c2cc(OC)c(OC)c(OC)c2)cc1` (stereo unspecified), in the experiment with MCF7 [1], the IC50 was 0.43 µM.
Regarding `COc1cc(OC)c([C@@H]2[C@@H](c3ccccc3)C(=O)N2c2cc(OC)c(OC)c(OC)c2)c(OC)c1` (relative stereo), the values for the IC50 in the experiment on MCF7 [1] and in the experiment with MDA-MB-231 [11] were 18.7 µM and 5.74 µM, respectively. The Activity in the experiment on MDA-MB-231 [8] was found to be 0%.
As to `COc1ccc(C2(c3ccc(OC)cc3)C(c3ccccc3)C(=O)N2c2cc(OC)c(OC)c(OC)c2)cc1` (stereo unspecified), the IC50 with MCF7 [1] stood at 0.64 µM.
In the case of `COc1cc(N2C(=O)[C@H](c3ccccc3)[C@H]2c2ccc(N(C)C)cc2)cc(OC)c1OC` (relative stereo), the IC50 with MCF7 [1] came out at 0.85 µM; with MDA-MB-231 [11], 5.66 µM. In addition, the Activity with MCF7 [9] was determined as 10.4%.
Turning to `COc1ccc([C@@H]2[C@@H](c3ccccc3)C(=O)N2c2cc(OC)c(OC)c(OC)c2)cc1OC` (relative stereo), the IC50 turned out to be 0.46 µM with MCF7 [1] and 0.53 µM in the experiment on MDA-MB-231 [11]. Also, the Activity is reported as 0% in the experiment with MDA-MB-231 [8] and 3% in the experiment with MCF7 [9].
As to `COc1cc(N2C(=O)C(c3ccccc3)C2(c2ccccc2)c2ccccc2)cc(OC)c1OC` (stereo unspecified), the IC50 with MCF7 [1] worked out at 3.84 µM.
For `COc1cc(OC)c([C@@H]2[C@@H](c3ccccc3)C(=O)N2c2cc(OC)c(OC)c(OC)c2)cc1OC` (relative stereo), the IC50 in the experiment with MCF7 [1] was 46.9 µM; with MDA-MB-231 [11], 38.9 µM. In the experiment with MDA-MB-231 [8], the Activity is 0%.
For the compound `COc1cc(N2C(=O)[C@H](c3ccccc3)[C@H]2c2ccc(F)cc2)cc(OC)c1OC` (relative stereo), the IC50 in the experiment with MCF7 [1] was found to be 0.35 µM; in the experiment with MDA-MB-231 [11], 1.14 µM. Further, the Activity in the experiment on MDA-MB-231 [8] is reported as 0%.
As to `COc1cc(N2C(=O)[C@H](c3ccccc3)[C@H]2c2ccc3ccccc3c2)cc(OC)c1OC` (relative stereo), the IC50 with MCF7 [1] came to 0.44 µM.
As for `CCOc1ccc([C@@H]2[C@@H](c3ccccc3)C(=O)N2c2cc(OC)c(OC)c(OC)c2)cc1` (relative stereo), the Activity was found to be 47.53% with MCF7 [12]; 7.4% with MCF7 [14]; 9.49% in the experiment with MCF7 [16]; 13.97% with MCF7 [17]; 5.4% in the experiment on MDA-MB-231 [8]; 21.18% with MCF7 [18]. Moreover, the outcome in the experiment with MCF7 [13] and in the experiment on MCF7 [15] was Active. Moreover, the inhibition result in the experiment filed under Bos taurus is “Active”. Also, the IC50 is 0.22 µM in the experiment with MCF7 [1] and 0.83 µM in the experiment on MDA-MB-231 [11].
In turn, `COc1ccc([C@@H]2[C@@H](c3ccccc3)C(=O)N2c2cc(OC)c(OC)c(OC)c2)cc1Br` (relative stereo) yielded an IC50 with MCF7 [1] of 1.42 µM.
As for `COc1cc(N2C(=O)[C@H](c3ccccc3)[C@H]2c2ccc(OC)c(OC)c2OC)cc(OC)c1OC`, the IC50 came to 1.12 µM in the experiment with MCF7 [1] and 1.96 µM in the experiment with MDA-MB-231 [11]. For the same compound, in the experiment on MDA-MB-231 [8], the Activity worked out at 6.1%.
Regarding `COc1ccc([C@@H]2[C@@H](c3ccccc3)C(=O)N2Cc2cc(OC)c(OC)c(OC)c2)cc1` (relative stereo), the midpoint of inhibition with MCF7 [1], the IC50, lay at 38.6 µM.

What is called IC50 is the concentration at which inhibition is half-maximal. Low readings indicate greater potency, high ones weaker potency.
